The source made the active and inactive calls. No cut-off for these calls is given here.
Assays:
Homo sapiens = species: Homo sapiens; assay: Selectivity ratio of IC50 for human JAK3 to IC50 for human NIK
[1] = target: Mitogen-activated protein kinase kinase kinase 14 (Mus musculus) (UniProt Q9WUL6); assay: In vivo inhibition of NIK in C57 mouse model of IMQ-induced psoriasis assessed as reduction in NF-kappaB signalling in back skin by measuring decrease in mRNA IL-6 level at 60 to 120 mg/kg, po administered starting from day 3 post IMQ-challenge and measured 2 days post-last dose of IMQ by qPCR analysis; type: functional, organism-based
Mitogen-activated protein kinase kinase kinase 14 (Mus musculus), sequence (Q9WUL6 whole entry): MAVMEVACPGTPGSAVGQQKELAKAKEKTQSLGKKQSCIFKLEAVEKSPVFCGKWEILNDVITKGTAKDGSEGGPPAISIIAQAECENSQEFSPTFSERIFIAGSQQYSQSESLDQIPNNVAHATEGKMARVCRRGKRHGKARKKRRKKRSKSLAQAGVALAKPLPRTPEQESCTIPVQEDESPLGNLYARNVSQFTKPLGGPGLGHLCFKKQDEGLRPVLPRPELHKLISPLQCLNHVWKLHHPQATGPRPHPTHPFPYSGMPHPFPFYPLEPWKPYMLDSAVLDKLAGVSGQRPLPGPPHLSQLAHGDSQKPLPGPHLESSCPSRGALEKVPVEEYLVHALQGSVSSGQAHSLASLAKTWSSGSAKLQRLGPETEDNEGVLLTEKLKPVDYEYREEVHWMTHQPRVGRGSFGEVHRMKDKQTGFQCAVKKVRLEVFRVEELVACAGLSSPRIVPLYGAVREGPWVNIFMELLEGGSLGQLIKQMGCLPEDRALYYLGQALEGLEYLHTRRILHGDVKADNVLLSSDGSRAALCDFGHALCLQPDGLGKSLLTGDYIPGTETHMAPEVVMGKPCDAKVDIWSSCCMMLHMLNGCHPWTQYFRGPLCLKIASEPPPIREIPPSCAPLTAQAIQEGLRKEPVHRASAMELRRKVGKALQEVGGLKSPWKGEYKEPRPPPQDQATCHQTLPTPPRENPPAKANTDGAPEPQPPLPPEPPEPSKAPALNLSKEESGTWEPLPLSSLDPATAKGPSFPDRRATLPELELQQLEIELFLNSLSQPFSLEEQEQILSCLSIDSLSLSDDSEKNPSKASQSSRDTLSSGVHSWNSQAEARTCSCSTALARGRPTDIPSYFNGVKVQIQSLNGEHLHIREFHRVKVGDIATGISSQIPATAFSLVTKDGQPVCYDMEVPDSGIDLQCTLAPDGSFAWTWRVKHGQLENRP
Procedure, shortened: (§1)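 IMQ psoriasis model: 5% imiquimod cream applied to C57 mouse back skin once daily for seven days; oral dosing 60 or 120 mg/kg once daily from day 3, n = 6 per group. Back-skin mRNA measured by qPCR.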

J774 [2] = assay: Antiinflammatory activity in mouse J774 cells assessed as reduction in LPS-induced NOS2 mRNA level by SYBR green dye-based quantitative PCR analysis; type: functional, cell-based
Procedure, shortened: (§2)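 LPS-stimulated J774 macrophages; mRNA quantified by qPCR using 4 µL cDNA plus 16 µL master mix per reaction. Mean ± SD of three biological replicates; significance by two-tailed Student's t-test against the model group.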

[3] = target: Mitogen-activated protein kinase kinase kinase 14 (Mus musculus) (UniProt Q9WUL6); assay: In vivo inhibition of NIK in C57 mouse model of IMQ-induced psoriasis assessed as reduction in NF-kappaB signalling in back skin by measuring decrease in TNF-alpha mRNA level at 60 to 120 mg/kg, po administered starting from day 3 post IMQ-challenge and measured 2 days post-last dose of IMQ by qPCR analysis; type: functional, organism-based; procedure, shortened: as §1
J774 [4] = assay: Antiinflammatory activity in mouse J774 cells assessed as reduction in LPS-induced CCL3 mRNA level by SYBR green dye-based quantitative PCR analysis; type: functional, cell-based; procedure, shortened: as §2
[5] = Elimination half life in human liver microsomes incubated for 10 mins followed by potassium phosphate buffer addition and measured after 5 to 60 mins by LC-MS/MS analysis; type: ADME, Microsome; details: read-out: beta t1/2
Procedure, shortened: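 Rat, dog, monkey or human liver microsomes pre-incubated with compound at 37 °C for 10 min; reaction started after pre-warming and stopped at 5, 15, 30, 60 min with chilled quench containing tolbutamide and labetalol. No-cofactor control in 100 mM potassium phosphate for 60 min. LC-MS/MS analysis; first-order fit: k = −slope, T1/2 = 0.693/k, CLint = k/microsomal protein concentration.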

[6] = Intrinsic hepatic clearance in monkey; type: ADME, Macaca mulatta; details: rhesus monkey, in vivo
Procedure, shortened: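 Scaled from microsomal intrinsic clearance: CLint,in vitro × microsomal protein per g liver × liver weight per kg body weight.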

CC(O)(C#Cc1ccc(N2CCOCC2)c(Nc2ncnc3[nH]ccc23)c1)c1nccs1 (racemic)
Ratio IC50 (Homo sapiens): 4 to 20 | inhibition [1]: Active | Activity (J774 [2]): Active | inhibition [3]: Active | Activity (J774 [4]): Active | half-life [5]: 42.9 min | CLH [6]: 111 mL/min/kg

Source: ChEMBL document CHEMBL4616671, “Identification of N-Phenyl-7H-pyrrolo[2,3-d]pyrimidin-4-amine Derivatives as Novel, Potent, and Selective NF-κB Inducing Kinase (NIK) Inhibitors for the Treatment of Psoriasis” (J Med Chem, 2020)
